Reference: ChEMBL document CHEMBL4699542, “Design and synthesis of novel methoxypyridine-derived gamma-secretase modulators” (Bioorg Med Chem, 2020)
pEC50, pIC50: −log10 of the molar value. Active and inactive are the calls of the source. The calls are words filed in the database; no cut-off is given here.

Legend:
[1] = AUC infinity in CD-1 mouse at 1 mg/kg, iv administered as single dose measured up to 24 hrs; assay type: ADME, organism-based; design: route intravenous, dose 1 mg/kg, time <=24; conditions: in vivo
Procedure, shortened: (§1)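 Male CD-1 mice, 6–8 weeks old, single dose by tail vein (1 mg/kg, 3% NMP/45% PEG300/12% ethanol/40% water) or oral gavage (5 mg/kg, 5% NMP/95% PEG300). Retro-orbital plasma sampled 0.083 (iv only) to 24 h, n=3/timepoint, and analysed by HPLC/MS/MS. Non-compartmental analysis. Half-life taken from the terminal phase using ≥3 non-zero points after Tmax.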

[2] = Ratio of drug level in brain to plasma of transgenic J20 mouse overexpressing human APP at 50 mg/kg, po administered via gavage for 3 consecutive days and measured after 4 hrs post last dose on day 3 by HPLC-MS/MS analysis; assay type: ADME, organism-based; conditions: 72 h, time 3 day
Procedure, shortened: (§2)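 Female J20 mice, 5–6 months old (n=5/dose), dosed by oral gavage once daily for 3 days in 5% NMP/95% PEG300 vehicle. Sacrificed 4 h after the day-3 dose. Plasma and brain drug levels measured by LC-MS/MS (LLOQ 1 ng/mL plasma, 5 ng/g brain). Ratio = brain level/plasma level.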

[3] = Half life in CD-1 mouse at 5 mg/kg, po administered as single dose measured up to 24 hrs; assay type: ADME, organism-based; conditions: in vivo; procedure, shortened: as §1
[4] = Drug level in brain of transgenic J20 mouse overexpressing human APP at 100 mg/kg, po administered via gavage for 3 consecutive days and measured after 4 hrs post last dose on day 3 by HPLC-MS/MS analysis; assay type: ADME, organism-based; conditions: time 3 day, read-out: Ct
Procedure, shortened: (§3)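 Female J20 mice, 5–6 months old, given 25, 50 or 100 mg/kg orally (5% NMP/95% PEG300) daily for 3 days, n=5/dose. Plasma and brain taken 4 h after the final dose and analysed by LC-MS/MS. LLOQ was 1 ng/mL in plasma and 5 ng/g in brain.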

Cytochrome P450 2C9 = Cytochrome P450 2C9 (Homo sapiens, UniProt P11712); assay: Inhibition of recombinant CYP2C9 (unknown origin) by fluorescence-based assay; assay type: ADME
Cytochrome P450 2C9, sequence (P11712 whole entry, canonical isoform): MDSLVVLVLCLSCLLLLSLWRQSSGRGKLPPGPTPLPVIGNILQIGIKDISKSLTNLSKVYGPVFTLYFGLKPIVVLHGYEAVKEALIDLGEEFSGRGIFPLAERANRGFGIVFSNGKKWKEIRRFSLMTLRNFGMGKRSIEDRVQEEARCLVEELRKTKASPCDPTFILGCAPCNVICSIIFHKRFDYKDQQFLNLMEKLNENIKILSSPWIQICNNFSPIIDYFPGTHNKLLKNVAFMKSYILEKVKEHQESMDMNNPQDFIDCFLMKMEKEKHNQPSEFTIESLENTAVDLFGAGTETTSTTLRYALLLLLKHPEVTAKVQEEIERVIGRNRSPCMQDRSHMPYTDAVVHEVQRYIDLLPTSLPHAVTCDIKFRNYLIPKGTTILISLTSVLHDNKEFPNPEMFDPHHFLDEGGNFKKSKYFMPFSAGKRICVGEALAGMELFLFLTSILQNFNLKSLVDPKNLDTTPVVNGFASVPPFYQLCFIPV
Procedure, shortened: (§4)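 Recombinant CYP isoforms (five tested) screened for inhibition in fluorescence-based assays; IC50 in μM.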

[5] = AUC infinity in CD-1 mouse at 5 mg/kg, po administered as single dose measured up to 24 hrs; assay type: ADME, organism-based; design: route oral, dose 5 mg/kg, time <=24; conditions: in vivo; procedure, shortened: as §1
[6] = Drug level in plasma of transgenic J20 mouse overexpressing human APP at 50 mg/kg, po administered via gavage for 3 consecutive days and measured after 4 hrs post last dose on day 3 by HPLC-MS/MS analysis; assay type: ADME, organism-based; conditions: time 3 day; procedure, shortened: as §3
[7] = In vivo modulation of gamma secretase in transgenic J20 mouse overexpressing human APP assessed as reduction in plasma amyloid beta40 level at 100 mg/kg, po administered via gavage for 3 consecutive days and measured after 4 hrs post last dose on day 3 by meso scale discovery relative to control; assay type: functional; design: scale not given: the % may be the effect or the level left; conditions: time 3 day
Procedure, shortened: (§5)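 Female J20 mice, 5–6 months old (n=5/dose), dosed orally at 25, 50 or 100 mg/kg or with vehicle (5% NMP/95% PEG300) for 3 consecutive days. Plasma was taken 4 h after the final dose. Aβ38/40/42 measured by Meso Scale multiplex immunoassay, with % reduction relative to vehicle. Mean ± SEM, ANOVA.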

[8] = Drug level in brain of transgenic J20 mouse overexpressing human APP at 25 mg/kg, po administered via gavage for 3 consecutive days and measured after 4 hrs post last dose on day 3 by HPLC-MS/MS analysis; assay type: ADME, organism-based; conditions: time 3 day, read-out: Ct; procedure, shortened: as §3
[9] = Cmax in CD-1 mouse at 5 mg/kg, po administered as single dose measured up to 24 hrs; assay type: ADME, organism-based; design: route oral, dose 5 mg/kg, time <=24; conditions: in vivo; procedure, shortened: as §1
[10] = Apparent permeability from apical to basolateral membrane in MDCK-MDR1 cells; assay type: ADME, cell-based, Canis lupus familiaris; conditions: dog
Procedure, shortened: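 Apical-to-basolateral apparent permeability (×10⁻⁶ cm/s) measured across MDR1-MDCK cell monolayers.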

[11] = Ratio of drug concentration in CD-1 mouse brain to plasma at 5 mg/kg, po measured after 1 hr; assay type: ADME, organism-based
Procedure, shortened: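 Male CD-1 mice dosed once iv (1 mg/kg) or by oral gavage (5 mg/kg). Brain and plasma collected 1 h post dose (n=3/timepoint). Drug levels by HPLC/MS/MS; brain/plasma ratio calculated from these levels.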

[12] = Drug level in plasma of transgenic J20 mouse overexpressing human APP at 100 mg/kg, po administered via gavage for 3 consecutive days and measured after 4 hrs post last dose on day 3 by HPLC-MS/MS analysis; assay type: ADME, organism-based; conditions: time 3 day; procedure, shortened: as §3
Cytochrome P450 2D6 = Cytochrome P450 2D6 (Homo sapiens, UniProt P10635); assay: Inhibition of recombinant CYP2D6 (unknown origin) by fluorescence-based assay; assay type: ADME; procedure, shortened: as §4
Cytochrome P450 2D6, sequence (P10635 whole entry): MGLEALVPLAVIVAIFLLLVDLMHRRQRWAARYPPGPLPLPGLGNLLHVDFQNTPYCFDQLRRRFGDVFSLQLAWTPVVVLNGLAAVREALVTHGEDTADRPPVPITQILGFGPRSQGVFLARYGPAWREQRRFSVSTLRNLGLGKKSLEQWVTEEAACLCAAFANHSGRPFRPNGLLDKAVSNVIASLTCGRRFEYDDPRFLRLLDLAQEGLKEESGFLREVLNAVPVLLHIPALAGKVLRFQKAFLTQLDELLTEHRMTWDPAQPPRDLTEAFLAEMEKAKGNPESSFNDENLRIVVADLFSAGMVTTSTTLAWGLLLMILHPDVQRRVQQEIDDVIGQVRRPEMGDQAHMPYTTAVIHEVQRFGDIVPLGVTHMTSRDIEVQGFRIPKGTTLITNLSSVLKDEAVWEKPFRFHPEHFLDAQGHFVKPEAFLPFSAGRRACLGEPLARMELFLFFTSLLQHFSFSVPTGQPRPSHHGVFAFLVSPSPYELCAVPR

Gamma-secretase [13] = assay: Modulation of gamma secretase in human SH-SY5Y cells overexpressing wild type APP751 assessed as effect on amyloid beta38 level by meso scale discovery; assay type: cell-based
[14] = Metabolic stability in human liver microsomes assessed as parent compound remaining at 1 uM incubated for 30 mins; assay type: ADME, Microsome; conditions: microsomes, 0.5 h, 1 µM
Procedure, shortened: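 Test compound at 1 μM incubated 30 min with human, rat or mouse liver microsomes (1 mg/mL); parent remaining expressed as %.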

[15] = target: Gamma-secretase (Homo sapiens) (UniProt Q96BI3+Q9NZ42+Q8WW43+P49768+Q92542+P49810); assay: Modulation of gamma secretase in human SH-SY5Y cells overexpressing wild type APP751 assessed as effect on total amyloid beta level by meso scale discovery; assay type: cell-based
Procedure, shortened: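 SHSY5Y cells stably overexpressing wild-type human APP751 treated with the compound over a concentration range. Aβ38, Aβ40, Aβ42 and total Aβ in the medium measured by MSD triplex immunoassay (4G8 detection, 2 h at room temperature). Concentrations back-fitted from standard curves.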

Gamma-secretase [16] = assay: Modulation of gamma secretase in human SH-SY5Y cells overexpressing wild type APP751 assessed as effect on amyloid beta42 level by meso scale discovery; assay type: cell-based
Gamma-secretase [17] = assay: Modulation of gamma secretase in human SH-SY5Y cells overexpressing wild type APP751 assessed as inhibition of amyloid beta (35 to 42 residues) formation incubated for overnight by ELISA; assay type: cell-based
Procedure, shortened: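 SHSY5Y-APP751 cells plated at 75K/well and incubated overnight at 37 °C, then treated 24 h over 10 concentrations ([…]–10 μM, 1:3.16 steps, in duplicate). Medium Aβ42 measured by sandwich ELISA (Aβ35–42 capture, AP-conjugated Aβ1–12 detection, CDP-Star luminescence) against an Aβ42 standard curve.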

[18] = Cmax in CD-1 mouse at 1 mg/kg, iv administered as single dose measured up to 24 hrs; assay type: ADME, organism-based; design: route intravenous, dose 1 mg/kg, time <=24; conditions: in vivo; procedure, shortened: as §1
[19] = Ratio of drug level in brain to plasma of transgenic J20 mouse overexpressing human APP at 25 mg/kg, po administered via gavage for 3 consecutive days and measured after 4 hrs post last dose on day 3 by HPLC-MS/MS analysis; assay type: ADME, organism-based; conditions: 72 h, time 3 day; procedure, shortened: as §2
[20] = In vivo modulation of gamma secretase in transgenic J20 mouse overexpressing human APP assessed as reduction in plasma amyloid beta40 level at 25 mg/kg, po administered via gavage for 3 consecutive days and measured after 4 hrs post last dose on day 3 by meso scale discovery relative to control; assay type: functional; design: scale not given: the % may be the effect or the level left; conditions: time 3 day; procedure, shortened: as §5
[21] = Drug level in brain of transgenic J20 mouse overexpressing human APP at 50 mg/kg, po administered via gavage for 3 consecutive days and measured after 4 hrs post last dose on day 3 by HPLC-MS/MS analysis; assay type: ADME, organism-based; conditions: time 3 day, read-out: Ct; procedure, shortened: as §3

SMILES	AUC [1]	BPR [2]	t1/2 [3]	concentration at 72 h [4]	pIC50 (Cytochrome P450 2C9)	AUC [5]	concentration at 72 h [6]	Activity [7]	concentration at 72 h [8]	Cmax [9]	Papp [10]	BPR [11]	concentration at 72 h [12]	pIC50 (Cytochrome P450 2D6)	pEC50 (Gamma-secretase [13])	Stabilty [14]	Activity [15]	pIC50 (Gamma-secretase [16])	pIC50 (Gamma-secretase [17])	Cmax [18]	other results
CCn1nc2c(c1Nc1nc(-c3ccc(-n4cnc(C)c4)c(OC)n3)cs1)CCC2	383 ng·h/mL	0.38	5.3 h	337 ng/g	< 4.00	1257 ng·h/mL	223 ng/mL	68%	31 ng/g	377 ng/mL	29.6 10^-6 cm/s	0.4	726 ng/mL	< 4.00	6.69	51%	inactive	7.72	7.48	549 ng/mL	BPR [19]: 0.37; Activity [20]: 19%; concentration at 72 h [21]: 83 ng/g
COc1nc(-c2csc(Nc3c4c(nn3CCF)CCCC4)n2)ccc1-n1cnc(C)c1	288 ng·h/mL	0.42	2.6 h	105 ng/g	5.17	669 ng·h/mL	639 ng/mL	46%	39 ng/g	167 ng/mL	32.6 10^-6 cm/s	0.68	183 ng/mL	< 4.00	6.73	100%	inactive	7.85	7.33	309 ng/mL	BPR [19]: 0.53; Activity [20]: 11%; concentration at 72 h [21]: 282 ng/g
